From PubChem BioAssay
Shown are actives, neighbours in structure and some others; about 3.9% of the full set was active somewhere.
TAAR1 antagonist: human TAAR1 antagonism; Q96RJ0; CHO RD-HGA16 TAAR1, Fluo-8 calcium fluorescence, antagonist; 360,000 tested, 1.5% active; AID 624466; inhibition, % at 3 µM;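 active = inhibition above a per-plate cutoff, the mean inhibition of test compounds on that plate plus 3 SD, cut at about 49% in these data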;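 note: 0% = DMSO plus EC80 beta-PEA response and 100% = DMSO alone without agonist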
Target sequence (Q96RJ0 whole entry, looked up): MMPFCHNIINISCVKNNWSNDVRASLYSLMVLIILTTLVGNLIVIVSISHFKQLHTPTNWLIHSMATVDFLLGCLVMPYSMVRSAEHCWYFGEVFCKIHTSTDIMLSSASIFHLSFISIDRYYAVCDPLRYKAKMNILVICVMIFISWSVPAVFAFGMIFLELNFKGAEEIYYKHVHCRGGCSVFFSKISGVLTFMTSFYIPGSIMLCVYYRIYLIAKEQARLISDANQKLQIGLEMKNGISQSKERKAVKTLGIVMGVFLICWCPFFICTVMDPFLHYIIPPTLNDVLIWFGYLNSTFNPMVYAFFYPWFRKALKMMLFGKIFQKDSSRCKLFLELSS
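Assay system: CHO-derived RD-HGA16 cells stably expressing human TAAR1 plus Gα16. Timing: 140 s kinetic read after compound, 140 s after agonist. Technique: kinetic Fluo-8 calcium fluorescence measurement. Measure: % inhibition of agonist calcium response.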
TAAR1 ag: human TAAR1 agonism; 360,000 tested, 0.99% active; activation, % at 3 µM; CHO RD-HGA16 TAAR1, Fluo-8 calcium fluorescence; vehicle wells 0%, saturating PEA agonist 100%;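 active = activation above the mean activation of all test compounds in the run plus 3 SD, cut at about 38% in these data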
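Signal – calcium-sensitive Fluo-8 signal, excitation 470-495, emission 515-575 nm · System – RD-HGA16 (CHO) cells co-expressing Gα16 and hTAAR1 · Incubation – 17-24 h seeding, 75 min 37 °C dye, 30 min RT · Compound dosing – 3 µM single concentration · Repeats – no replicates (n 1)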
OX1R antag-1: antagonists of human orexin 1 receptor (OX1R) | O43613 | OX1R-expressing cells, FRET antagonist read-out | inhibition, % at 6.6 µM | 330,000 tested, 1.8% active; in the data active = inhibition mostly above about 38%, no sharp cut-off; inactive = mostly below about 40%;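 note: 0% = agonist challenge alone and 100% = reference antagonist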
Target sequence (O43613 whole entry, looked up): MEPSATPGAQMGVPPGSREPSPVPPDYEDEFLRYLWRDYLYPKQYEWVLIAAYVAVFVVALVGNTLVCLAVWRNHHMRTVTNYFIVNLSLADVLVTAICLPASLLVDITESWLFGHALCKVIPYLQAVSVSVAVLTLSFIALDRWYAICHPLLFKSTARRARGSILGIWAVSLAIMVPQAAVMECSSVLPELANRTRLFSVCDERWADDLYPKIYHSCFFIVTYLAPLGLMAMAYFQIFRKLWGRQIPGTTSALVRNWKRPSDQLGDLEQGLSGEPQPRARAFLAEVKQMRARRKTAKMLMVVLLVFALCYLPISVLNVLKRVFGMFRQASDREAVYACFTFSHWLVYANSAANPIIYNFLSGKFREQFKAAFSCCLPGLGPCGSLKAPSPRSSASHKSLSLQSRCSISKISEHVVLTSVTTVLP
CHO parental Ca: counter-screen for OX1R antagonists: effect in parental CHO cells; 330,000 tested, 0.63% active; parental CHO-K1, ATP-induced calcium, Fluo-8 fluorescence; AID 463079; inhibition, % at 5.6 µM;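 active = inhibition above that plate's mean sample inhibition plus 3 SD, cut at about 26% in these data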;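 note: 0% = ATP-challenged DMSO wells and 100% = DMSO wells without ATP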
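Assay system – parental CHO cells · Reagent – ATP stimulus · Detection – intracellular calcium via Fluo-8 no-wash fluorescent dye · Evaluation – percent inhibition of ATP-evoked calcium rise, normalized to controls · Controls – ATP wells versus no-ATP DMSO wells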
OX1R antag-2: human HCRTR1 antagonism; O43613; CHO/OX1R cells, Fluo-8 calcium fluorescence, orexin A; inhibition, % at 5 µM; 330,000 tested, 0.43% active;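 active = inhibition above its plate's threshold, mean inhibition of all tested compounds on the plate plus 3 SD, cut at about 37% in these data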;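 note: 0% = orexin A challenge wells and 100% = SB-334867-A antagonist wells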
TAAR1 ag conf: human TAAR1 agonism, confirmed. shares compounds with TAAR1 ag. CHO RD-HGA16 TAAR1, Fluo-8 calcium fluorescence; scaled: DMSO 0%, maximal phenethylamine 100%. activation, % at 3 µM. 2,400 tested, 82% active;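 active = activation above a cutoff set at the run's mean compound activation plus 3 SD, cut at about 39% in these data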
Ga16 ag counter: counter-screen for TAAR1 agonists: nonselective agonists in parental cells; activation, % at 3 µM; CHO-Ga16 parental, Fluo-8 calcium fluorescence; normalized to maximal ATP response, DMSO zero; shares compounds with TAAR1 ag; 2,400 tested, 50% active; AID 651787;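 active = activation above the run cutoff, the mean activation over all tested wells plus 3 SD, cut at about 12% in these data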;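 note: 0% = DMSO wells and 100% = maximal ATP response on the peak over basal ratio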
TAAR1 desensitize: counter-screen for human TAAR1 agonists: agonists that desensitize TAAR1; shares compounds with TAAR1 ag; 2,400 tested, 46% active; CHO RD-HGA16 hTAAR1, Fluo-8 calcium, beta-PEA response inhibition; inhibition, % at 3 µM; AID 651951;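 active = inhibition above the run cutoff, the mean inhibition of all test compounds plus 3 SD, cut at about 49% in these data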;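 note: beta-PEA stimulus applied at its EC80; loss of beta-PEA calcium signal after compound pretreatment read as receptor desensitization; 0% = DMSO with beta-PEA at EC80 and 100% = DMSO alone without agonist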
Ga16 antag count: nonselective Ga16 antagonism, counter-screen. CHO-Ga16 ATP-induced calcium, Fluo-8 fluorescence. shares compounds with TAAR1 ag. 2,400 tested, 39% active. inhibition, % at 3 µM;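 active = inhibition above the plate's mean compound inhibition plus 3 SD, computed per plate, cut at about 22% in these data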;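 note: 0% = EC80 ATP with DMSO and 100% = DMSO wells without ATP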
An asterisk follows results filed as active; nt = not tested or not shown.

SMILES	TAAR1 antagonist	TAAR1 ag	OX1R antag-1	CHO parental Ca	OX1R antag-2	TAAR1 ag conf	Ga16 ag counter	TAAR1 desensitize	Ga16 antag count
CC1CN(C(NC(=O)c2ccccc2)C(Cl)(Cl)Cl)CC(C)O1 (stereo unspecified)	-9.1	46.1*	nt	nt	nt	69.7*	3.4	6.6	4.0
Cc1ccc(S(=O)(=O)n2nc(OC(=O)c3ccccc3F)cc2N)cc1	17.3	64.9*	1.1	2.1	-12.2	73.4*	45.8*	29.6	10.5
CC(=O)Nc1ccc(NC(=O)C(=O)NCC(c2ccco2)N2CCc3ccccc3C2)cc1 (stereo unspecified)	15.8	77.5*	18.6	48.9*	16.7	92.5*	3.6	36.1	6.8
Cc1ccc(C(C)C)c(OCc2ccc(C(=O)N/N=C/c3ccc(O)c(O)c3)cc2)c1	32.3	10.3	12.2	1.5	-1.6	nt	nt	nt	nt
O=c1cc(-c2ccc(O)cc2)oc2ccc3ccccc3c12	-22.8	15.9	14.6	-15.8	0.9	nt	nt	nt	nt
CC(=O)c1ccc(NC(=O)C2(c3ccccc3)CCOCC2)cc1	1.9	0.2	7.9	-3.7	-10.8	nt	nt	nt	nt
CC(C)CN(C(=O)C1CCCO1)c1c(N)n(CC(C)C)c(=O)[nH]c1=O (stereo unspecified)	-24.7	0.2	nt	nt	nt	nt	nt	nt	nt
Cc1cccn2c(=O)c3cc(C(N)=S)c(=N)n(CCCOC(C)C)c3nc12	1.7	2.3	33.6	-15.8	-27.4	nt	nt	nt	nt
CC[C@H](C)C(C(=O)N1CCN(C(=O)OC(C)(C)C)CC1)n1cc(C(CC(C)C)NC(=O)OC(C)(C)C)nn1 (stereo partly specified)	14.2	6.9	21.6	-22.1	-28.0	nt	nt	nt	nt
COc1ccc(CC(=O)NC(=S)Nc2cccc(CO)c2)cc1	0.4	78.6*	2.0	-4.4	-12.8	83.2*	55.4*	29.3	16.1
Cc1cc(N/N=C/c2cccc(F)c2)nc(NCc2ccccc2)n1	28.1	59.6*	11.3	-16.4	-28.2	55.1*	5.3	44.7	15.5
COc1ccc(OCC(=O)Nc2ccccc2C(=O)NC2CC2)cc1	18.1	12.9	5.3	9.3	-7.7	nt	nt	nt	nt
O=C1/C(=C/c2ccc(N3CCCC3)cc2)NC(=S)N1C1CC1	99.1*	177.5*	17.0	57.7*	106.0*	58.4*	61.1*	70.8*	70.5*
NC(=O)COC(=O)c1ccccc1Nc1ccc(SC(F)F)cc1	38.3	43.2*	28.0	-4.1	-6.1	6.0	9.4	16.1	16.2
O[C@@H](c1cc(C(F)(F)F)nc2c(C(F)(F)F)cccc12)[C@H]1CCCCN1	30.1	45.2*	3.1	13.2	-10.4	51.4*	24.4*	42.9	37.0*
Cc1cc(C(=O)CSc2nnnn2-c2ccccc2)c(C)n1CCc1ccccc1	-3.1	57.6*	14.1	-12.9	-20.6	99.3*	0.2	83.3*	10.8
CC1CCCN(CCC(=O)c2ccc(Br)cc2)C1 (stereo unspecified)	22.1	75.0*	8.3	2.1	4.7	92.8*	3.3	57.4*	7.1
Cc1c(C(=O)NCCc2ccccc2)oc2ccc(S(=O)(=O)N3CCC4(CC3)OCCO4)cc12	77.3*	93.0*	52.7	-4.5	27.1	91.7*	11.7*	89.0*	36.2*
CN(CC(=O)Nc1ccccc1C(F)(F)F)Cc1c(O)ccc2ccccc12	-5.5	65.5*	8.7	-7.1	-23.0	30.2	5.2	4.2	10.7
CC(=O)Nc1ccc(NC(=O)C(=O)NCC(c2ccco2)N2CCc3ccccc32)cc1 (stereo unspecified)	-0.8	0.5	13.9	-19.7	-30.1	nt	nt	nt	nt
O=C(Nc1ncc(S(=O)(=O)c2ccc([N+](=O)[O-])cc2)s1)c1ccccc1F	59.4*	100.6*	31.3	39.0*	53.6*	109.7*	60.7*	83.7*	51.5*
COc1ccc(CCNC(=O)Nc2nc(C(N)COCc3ccccc3)cs2)cc1OC (stereo unspecified)	7.8	3.8	nt	nt	nt	nt	nt	nt	nt
N#Cc1ccc(N=c2ssnc2Cl)cc1	10.8	47.6*	0.3	9.4	2.5	52.8*	44.0*	28.1	25.3*
Cc1ccc(-c2noc(CCC(=O)Nc3ccc4c(c3)OCO4)n2)cc1	80.1*	83.0*	45.0	25.0	25.9	3.4	5.8	14.0	23.7*
CCCCNC(=O)C1(C)CCN1C(=O)c1oc2ccccc2c1C (stereo unspecified)	-16.4	-1.7	nt	nt	nt	nt	nt	nt	nt
SMILES	TAAR1 antagonist	TAAR1 ag	OX1R antag-1	CHO parental Ca	OX1R antag-2	TAAR1 ag conf	Ga16 ag counter	TAAR1 desensitize	Ga16 antag count
O=C1CCCCC(=O)[C@H](O)C[C@H](COCc2ccccc2)O1	-2.8	-0.1	nt	nt	nt	nt	nt	nt	nt
OCC1COC(c2ccccc2)=N1 (stereo unspecified)	-13.8	38.6*	nt	nt	nt	6.4	1.9	9.8	11.6
C=CCOC(=O)C(=O)/C=C/c1coc2ccccc2c1=O	15.8	53.4*	12.8	4.6	-9.7	36.1	22.5*	-3.7	12.8
CN1/C(=C\C(=O)COC(=O)c2ccco2)C(C)(C)c2ccccc21	-10.7	7.1	32.3	-3.8	-5.7	nt	nt	nt	nt
O=C(Cc1n[nH]c(=O)[nH]c1=O)N/N=C/c1cccc(O)c1	-11.3	60.0*	17.5	1.1	-27.6	59.7*	4.2	20.7	8.8
O=C(/C=C/c1ccco1)OCC(=O)c1ccc(OC(F)F)cc1	-7.0	-1.4	10.3	-12.2	11.6	nt	nt	nt	nt
CN1CCCCC(NC(=O)C23CC4CC(CC(C4)C2)C3)C1=O (stereo unspecified)	-19.5	1.7	nt	nt	nt	nt	nt	nt	nt
CC1(c2ccc(OC(F)F)cc2)NC(=O)N(CC(=O)Nc2cccnc2Cl)C1=O (stereo unspecified)	72.6*	129.0*	9.7	8.7	6.2	130.9*	86.5*	78.0*	39.5*
CCCCN1C(=O)C(CC(=O)NCc2cccc3ccccc23)CC(C(=O)N(C)C)=C1C (stereo unspecified)	1.6	1.3	nt	nt	nt	nt	nt	nt	nt
